Test results from ChEMBL document CHEMBL5674868, “Cancer Cells Hijack PRC2 to Modify Multiple Cytokine Pathways” (PLoS One, 2015).
Activity calls are given as the source filed them. The rule behind the calls is not given here.

Columns and labels:
Format in all cases: cell-based
[1] = target: Histone-lysine N-methyltransferase EZH2 (Homo sapiens) (UniProt Q15910); assay: Inhibition of EZH2 in human HeLa cells assessed as increase in IFN-gamma-induced SUZ12-repressed ISGs mRNA level after 6 hrs by RT-PCR analysis
Procedure, shortened: (§1)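 Cells were treated for two four-day cycles with 2 μM GSK343 or UNC1999, then left untreated or stimulated with human IFNγ for 6 h. mRNA was measured by reverse transcription quantitative PCR and normalized to β-actin. Three biological replicates were run per treatment group.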

[2] = target: Histone-lysine N-methyltransferase EZH2 (Homo sapiens) (UniProt Q15910); assay: Inhibition of EZH2 in human A549 cells assessed as increase in IFN-gamma-induced SUZ12-repressed ISGs mRNA level after 6 hrs by RT-PCR analysis; procedure, shortened: as §1
[3] = target: Histone-lysine N-methyltransferase EZH2 (Homo sapiens) (UniProt Q15910); assay: Inhibition of EZH2 in human ASPC1 cells assessed as effect on PITX2 mRNA level after 6 hrs by RT-PCR analysis; procedure, shortened: as §1
[4] = target: Histone-lysine N-methyltransferase EZH2 (Homo sapiens) (UniProt Q15910); assay: Inhibition of EZH2 in human MCF7 cells assessed as effect on HPRT mRNA level after 6 hrs by RT-PCR analysis; procedure, shortened: as §1
[5] = target: Histone-lysine N-methyltransferase EZH2 (Homo sapiens) (UniProt Q15910); assay: Inhibition of EZH2 in human A549 cells assessed as increase in LPS-induced IL-6 level for 24 hrs by ELISA
Procedure, shortened: (§2)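 A549 cells were pretreated for two four-day cycles with 2 μM UNC1999 or with DMSO. They were seeded at 3×10^4/well, allowed to settle for 4 h, then given the indicated concentrations of IFNγ, IL1β, LPS or TNFα for 24 h. Secreted IL6, IL8 or CXCL10 in the supernatant was measured by ELISA in duplicate. n = 3; ANOVA followed by Fisher test.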

[6] = target: Histone-lysine N-methyltransferase EZH2 (Homo sapiens) (UniProt Q15910); assay: Inhibition of EZH2 in human ASPC1 cells assessed as effect on HPRT mRNA level after 6 hrs by RT-PCR analysis; procedure, shortened: as §1
[7] = target: Histone-lysine N-methyltransferase EZH2 (Homo sapiens) (UniProt Q15910); assay: Inhibition of EZH2 in human A549 cells assessed as increase in TNF-alpha-induced CXCL-1 level for 24 hrs by multiplexing laser bead assay
Procedure, shortened: (§3)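 A549 cells were pretreated with vehicle or UNC1999 over two four-day cycles at 2 μM. They were seeded at 3×10^4/well, rested for 4 h, then exposed for 24 h to no stimulus, 5 μg/ml E. coli LPS or 10 U/ml TNFα. Secreted cytokines in the supernatants were quantified by a 41-plex laser bead assay.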

[8] = target: Histone-lysine N-methyltransferase EZH2 (Homo sapiens) (UniProt Q15910); assay: Inhibition of EZH2 in human A549 cells assessed as increase in TNF-alpha-induced IL-6 level for 24 hrs by multiplexing laser bead assay; procedure, shortened: as §3
[9] = target: Histone-lysine N-methyltransferase EZH2 (Homo sapiens) (UniProt Q15910); assay: Inhibition of EZH2 in human MCF7 cells assessed as effect on IRF1 mRNA level after 6 hrs by RT-PCR analysis; procedure, shortened: as §1
[10] = target: Histone-lysine N-methyltransferase EZH2 (Homo sapiens) (UniProt Q15910); assay: Inhibition of EZH2 in human HeLa cells assessed as effect on HPRT mRNA level after 6 hrs by RT-PCR analysis; procedure, shortened: as §1
[11] = target: Histone-lysine N-methyltransferase EZH2 (Homo sapiens) (UniProt Q15910); assay: Inhibition of EZH2 in human ASPC1 cells assessed as effect on PITX2 mRNA level after 6 hrs by RT-PCR analysis in presence of IFN-gamma; procedure, shortened: as §1
[12] = target: Histone-lysine N-methyltransferase EZH2 (Homo sapiens) (UniProt Q15910); assay: Inhibition of EZH2 in human HeLa cells assessed as decrease in H3K27me3 levels at 2 uM after 6 hrs by Western blot analysis
[13] = target: Histone-lysine N-methyltransferase EZH2 (Homo sapiens) (UniProt Q15910); assay: Inhibition of EZH2 in human A549 cells assessed as increase in TNF-alpha-induced IL-8 level for 24 hrs by multiplexing laser bead assay; procedure, shortened: as §3
[14] = target: Histone-lysine N-methyltransferase EZH2 (Homo sapiens) (UniProt Q15910); assay: Inhibition of EZH2 in human MCF7 cells assessed as increase in IFN-gamma-induced SUZ12-repressed ISGs mRNA level after 6 hrs by RT-PCR analysis
Procedure, shortened: (§4)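 Cells pretreated for two 4-day cycles with 2 µM GSK343 or UNC1999, then left unstimulated or given human IFNγ for 6 h. RNA reverse-transcribed and measured by quantitative PCR, normalized to β-actin. Three biological replicates per treatment group.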

[15] = target: Histone-lysine N-methyltransferase EZH2 (Homo sapiens) (UniProt Q15910); assay: Inhibition of EZH2 in human MCF7 cells assessed as decrease in H3K27me3 levels at 2 uM after 6 hrs by Western blot analysis
[16] = target: Histone-lysine N-methyltransferase EZH2 (Homo sapiens) (UniProt Q15910); assay: Inhibition of EZH2 in human A549 cells assessed as increase in LPS-induced IL-8 level for 24 hrs by multiplexing laser bead assay; procedure, shortened: as §3
[17] = target: Histone-lysine N-methyltransferase EZH2 (Homo sapiens) (UniProt Q15910); assay: Inhibition of EZH2 in human A549 cells assessed as increase in LPS-induced IL-6 level for 24 hrs by multiplexing laser bead assay; procedure, shortened: as §3
[18] = target: Histone-lysine N-methyltransferase EZH2 (Homo sapiens) (UniProt Q15910); assay: Inhibition of EZH2 in human A549 cells assessed as increase in IL-1beta-induced IL-6 level for 24 hrs by ELISA; procedure, shortened: as §2
[19] = target: Histone-lysine N-methyltransferase EZH2 (Homo sapiens) (UniProt Q15910); assay: Inhibition of EZH2 in human A549 cells assessed as effect on PITX2 mRNA level after 6 hrs by RT-PCR analysis; procedure, shortened: as §1
[20] = target: Histone-lysine N-methyltransferase EZH2 (Homo sapiens) (UniProt Q15910); assay: Inhibition of EZH2 in human A549 cells assessed as effect on IRF1 mRNA level after 6 hrs by RT-PCR analysis; procedure, shortened: as §1
[21] = target: Histone-lysine N-methyltransferase EZH2 (Homo sapiens) (UniProt Q15910); assay: Inhibition of EZH2 in human HeLa cells assessed as effect on HPRT mRNA level after 6 hrs by RT-PCR analysis in presence of IFN-gamma; procedure, shortened: as §1
[22] = target: Histone-lysine N-methyltransferase EZH2 (Homo sapiens) (UniProt Q15910); assay: Inhibition of EZH2 in human A549 cells assessed as increase in TNFalpha-induced CXCL10 level for 24 hrs by ELISA; procedure, shortened: as §2
[23] = target: Histone-lysine N-methyltransferase EZH2 (Homo sapiens) (UniProt Q15910); assay: Inhibition of EZH2 in human A549 cells assessed as increase in LPS-induced IL-8 level for 24 hrs by ELISA; procedure, shortened: as §2
[24] = target: Histone-lysine N-methyltransferase EZH2 (Homo sapiens) (UniProt Q15910); assay: Inhibition of EZH2 in human MCF7 cells assessed as effect on HPRT mRNA level after 6 hrs by RT-PCR analysis in presence of IFN-gamma; procedure, shortened: as §1
[25] = target: Histone-lysine N-methyltransferase EZH2 (Homo sapiens) (UniProt Q15910); assay: Inhibition of EZH2 in human HeLa cells assessed as effect on IRF1 mRNA level after 6 hrs by RT-PCR analysis in presence of IFN-gamma; procedure, shortened: as §1
[26] = target: Histone-lysine N-methyltransferase EZH2 (Homo sapiens) (UniProt Q15910); assay: Inhibition of EZH2 in human A549 cells assessed as effect on HPRT mRNA level after 6 hrs by RT-PCR analysis; procedure, shortened: as §1
[27] = target: Histone-lysine N-methyltransferase EZH2 (Homo sapiens) (UniProt Q15910); assay: Inhibition of EZH2 in human MCF7 cells assessed as effect on PITX2 mRNA level after 6 hrs by RT-PCR analysis; procedure, shortened: as §4

Histone-lysine N-methyltransferase EZH2 (Homo sapiens), sequence (Q15910 whole entry, looked up): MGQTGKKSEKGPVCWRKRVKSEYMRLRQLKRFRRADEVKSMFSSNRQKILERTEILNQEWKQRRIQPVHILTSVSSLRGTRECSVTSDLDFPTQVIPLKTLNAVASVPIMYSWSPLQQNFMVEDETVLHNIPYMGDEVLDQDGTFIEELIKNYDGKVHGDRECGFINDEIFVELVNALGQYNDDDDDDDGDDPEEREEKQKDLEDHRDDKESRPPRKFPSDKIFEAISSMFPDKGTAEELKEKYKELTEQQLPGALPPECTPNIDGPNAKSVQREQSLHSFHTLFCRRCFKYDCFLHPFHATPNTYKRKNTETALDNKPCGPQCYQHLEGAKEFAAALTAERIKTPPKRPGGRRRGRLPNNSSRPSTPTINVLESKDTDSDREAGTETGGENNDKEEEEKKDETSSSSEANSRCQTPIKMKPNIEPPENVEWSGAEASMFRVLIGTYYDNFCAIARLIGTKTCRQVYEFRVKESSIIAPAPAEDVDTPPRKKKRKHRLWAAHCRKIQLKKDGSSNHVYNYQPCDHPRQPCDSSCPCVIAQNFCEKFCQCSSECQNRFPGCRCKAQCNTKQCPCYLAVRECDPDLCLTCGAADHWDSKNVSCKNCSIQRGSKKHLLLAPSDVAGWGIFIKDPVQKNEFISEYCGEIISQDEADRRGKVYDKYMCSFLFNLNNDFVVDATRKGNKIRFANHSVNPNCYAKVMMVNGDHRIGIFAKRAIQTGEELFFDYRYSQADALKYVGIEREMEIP

inhibition [1]: Active | inhibition [2]: Active | inhibition [3]: inactive | inhibition [4]: inactive | inhibition [5]: Active | inhibition [6]: inactive | inhibition [7]: Active | inhibition [8]: Active | inhibition [9]: inactive | inhibition [10]: inactive | inhibition [11]: inactive | inhibition [12]: Active | inhibition [13]: Active | inhibition [14]: Active | inhibition [15]: Active | inhibition [16]: Active | inhibition [17]: Active | inhibition [18]: Active | inhibition [19]: inactive | inhibition [20]: inactive | inhibition [21]: inactive | inhibition [22]: Active | inhibition [23]: Active | inhibition [24]: inactive | inhibition [25]: inactive | inhibition [26]: inactive | inhibition [27]: inactive
Structure (SMILES): CCCc1cc(C)[nH]c(=O)c1CNC(=O)c1cc(-c2ccc(N3CCN(C(C)C)CC3)nc2)cc2c1cnn2C(C)C
